Measurements taken from ChEMBL document CHEMBL5252634, “Design, synthesis and in vitro cytotoxicity evaluation of indolo-pyrazoles grafted with thiazolidinone as tubulin polymerization inhibitors” (RSC Med Chem, 2023).
pIC50: −log10 of the molar value.

Assays:
[1] = Cytotoxicity against human BEAS-2B cells assessed as reduction in cell viability measured after 48 hrs by MTT assay; type: toxicity, cell-based
Procedure, shortened: (§1)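 Cells kept in medium with 10% FBS and 1% antibiotic–antimycotic at 37 °C, 5% CO2. Seeded at 3000–4000 cells/well, grown overnight, then given fresh medium with a range of concentrations (diluted from 10 mM DMSO stocks) for 48 h. MTT (0.5 mg/mL) added for 3–4 h at 37 °C. Formazan dissolved in DMSO and absorbance read at 570 nm.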

[2] = test system: A549; assay: Cytotoxicity against human A549 cells assessed as reduction in cell viability measured after 48 hrs by MTT assay; type: functional, cell-based; conditions: A549, 48 h; procedure, shortened: as §1
[3] = test system: SK-MEL-28; assay: Cytotoxicity against human SK-MEL-28 cells assessed as reduction in cell viability measured after 48 hrs by MTT assay; type: functional, cell-based; conditions: SK-MEL-28, 48 h; procedure, shortened: as §1
[4] = test system: B16-F10; assay: Cytotoxicity against mouse B16-F10 cells assessed as reduction in cell viability measured after 48 hrs by MTT assay; type: functional, cell-based; conditions: B16-F10, 48 h; procedure, shortened: as §1
[5] = test system: HCT-116; assay: Cytotoxicity against human HCT-116 cells assessed as reduction in cell viability measured after 48 hrs by MTT assay; type: functional, cell-based; conditions: HCT-116, 48 h; procedure, shortened: as §1
[6] = test system: SK-MEL-28; assay: Induction of cell cycle arrest in human SK-MEL-28 cells assessed as accumulation of cells at G2/M phase at 4.13 uM incubated for 48 hrs by flow cytometry (reference value: 13.14%); type: functional
[7] = test system: SK-MEL-28; assay: Induction of cell cycle arrest in human SK-MEL-28 cells assessed as accumulation of cells at S phase at 4.13 uM incubated for 48 hrs by flow cytometry (reference value: 6.34%); type: functional
[8] = test system: SK-MEL-28; assay: Induction of cell cycle arrest in human SK-MEL-28 cells assessed as accumulation of cells at G0/G1 phase at 4.13 uM incubated for 48 hrs by flow cytometry (reference value: 79.59%); type: functional
[9] = molecular target: Tubulin (Homo sapiens) (UniProt P68371+Q9H4B7+P0DPH7+P68366+Q13509+Q71U36+P04350+Q3ZCM7+P07437+P68363+Q9BQE3+Q6PEY2+Q13885+Q9BVA1+Q9BUF5); assay: Inhibition of tubulin polymerization (unknown origin) at 3 uM measured after 1 hr relative to control; type: protein-complex assay
Procedure, shortened: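 Fluorescence-based tubulin polymerization kit: tubulin, GTP and tubulin glycerol buffer mixed and added to compound (from 10x stocks), enhancer and inhibitor reference standards, and blanks in a plate prewarmed to 37 °C. Read kinetically for 1 h at ex 360/em 450 nm.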

inhibition [9] [%]	SMILES	IC50 at 48 h [1] [µM]	pIC50 [2]	pIC50 [3]	pIC50 [4]	pIC50 [5]	Activity [6] [%]	Activity [7] [%]	Activity [8] [%]
	Cn1cc(-c2cc(/N=C3/NC(=O)CS3)n(-c3ccc(Cl)cc3)n2)c2cc(Br)ccc21	> 50	4.72	4.57	4.95	4.87			
	CCn1cc(-c2cc(/N=C3/NC(=O)CS3)n(-c3ccc(Cl)cc3)n2)c2cc(Br)ccc21		4.47	4.60	4.73	< 4.30			
	CCc1ccccc1-n1nc(-c2c[nH]c3ccc(OC)cc23)cc1/N=C1/NC(=O)CS1	32	4.59	< 4.30	4.97	4.74			
	Cn1cc(-c2cc(/N=C3/NC(=O)CS3)n(-c3ccc(Cl)cc3)n2)c2ccccc21		4.52	< 4.30	< 4.30	< 4.30			
	CCc1ccccc1-n1nc(-c2cn(Cc3ccccc3)c3ccccc23)cc1/N=C1/NC(=O)CS1	27.4	4.44	4.47	< 4.30	4.45			
	CCn1cc(-c2cc(/N=C3/NC(=O)CS3)n(-c3cccc(Cl)c3)n2)c2cc(Br)ccc21		< 4.30	4.50	< 4.30	< 4.30			
	O=C1CS/C(=N\c2cc(-c3cn(Cc4ccccc4)c4ccccc34)nn2-c2ccc(Cl)cc2)N1		4.33	< 4.30	< 4.30	< 4.30			
	COc1ccc2[nH]cc(-c3cc(/N=C4/NC(=O)CS4)n(-c4ccc(Cl)cc4)n3)c2c1		4.68	4.95	4.40	4.95			
	COc1ccc2c(c1)c(-c1cc(/N=C3/NC(=O)CS3)n(-c3cccc(Cl)c3)n1)cn2C		< 4.30	< 4.30	4.63	4.65			
	CCN(CC)CCNC(=O)c1c(C)[nH]c(/C=C2\C(=O)Nc3ccc(F)cc32)c1C [SUNITINIB]	6.09	5.24	5.38	4.81	4.97	17.92	5.09	76.33
	CCc1ccccc1-n1nc(-c2cn(CC)c3ccc(Br)cc23)cc1/N=C1/NC(=O)CS1		4.47	4.46	< 4.30	< 4.30			
60	CC(=O)O[C@H]1C(=O)[C@@]2(C)[C@H]([C@H](OC(=O)c3ccccc3)[C@]3(O)C[C@H](OC(=O)[C@H](O)[C@@H](NC(=O)c4ccccc4)c4ccccc4)C(C)=C1C3(C)C)[C@]1(OC(C)=O)CO[C@@H]1C[C@@H]2O								
	CCn1cc(-c2cc(/N=C3/NC(=O)CS3)n(-c3ccc(Cl)cc3)n2)c2ccccc21	> 50	4.41	4.53	< 4.30	4.42			
	O=C1CS/C(=N\c2cc(-c3c[nH]c4ccccc34)nn2-c2ccccc2)N1	> 50	4.65	4.47	< 4.30	< 4.30			
	N#Cc1ccc(-n2nc(-c3cn(Cc4ccccc4)c4ccccc34)cc2/N=C2/NC(=O)CS2)cc1		4.65	< 4.30	< 4.30	4.48			
	O=C1CS/C(=N\c2cc(-c3cn(Cc4ccccc4)c4ccccc34)nn2-c2cccc(Cl)c2)N1	> 50	< 4.30	< 4.30	< 4.30	< 4.30			
	Cn1cc(-c2cc(/N=C3/NC(=O)CS3)n(-c3ccc(C#N)cc3)n2)c2cc(Br)ccc21		< 4.30	< 4.30	4.98	4.43			
	CCn1cc(-c2cc(/N=C3/NC(=O)CS3)n(-c3ccc(C#N)cc3)n2)c2ccccc21	> 50	4.41	4.60	4.73	< 4.30			

inhibition [9] [%]	SMILES	IC50 at 48 h [1] [µM]	pIC50 [2]	pIC50 [3]	pIC50 [4]	pIC50 [5]	Activity [6] [%]	Activity [7] [%]	Activity [8] [%]
	N#Cc1ccc(-n2nc(-c3c[nH]c4ccccc34)cc2/N=C2/NC(=O)CS2)cc1		4.47	4.59	< 4.30	< 4.30			
	CCn1cc(-c2cc(/N=C3/NC(=O)CS3)n(-c3ccc(C#N)cc3)n2)c2cc(Br)ccc21		4.44	4.49	4.96	< 4.30			
	CCc1ccccc1-n1nc(-c2cn(C)c3ccccc23)cc1/N=C1/NC(=O)CS1		4.41	4.30	< 4.30	< 4.30			
	CCc1ccccc1-n1nc(-c2c[nH]c3ccccc23)cc1/N=C1/NC(=O)CS1	14.8	4.60	4.63	4.73	4.43			
	COc1ccc2c(c1)c(-c1cc(/N=C3/NC(=O)CS3)n(-c3ccc(Cl)cc3)n1)cn2Cc1ccccc1		< 4.30	< 4.30	< 4.30	< 4.30			
	CCn1cc(-c2cc(/N=C3/NC(=O)CS3)n(-c3cccc(Cl)c3)n2)c2ccccc21		4.58	4.59	4.67	< 4.30			
	Cn1cc(-c2cc(/N=C3/NC(=O)CS3)n(-c3ccc(C#N)cc3)n2)c2ccccc21		4.43	4.64	< 4.30	4.60			
	CCc1ccccc1-n1nc(-c2cn(CC)c3ccc(OC)cc23)cc1/N=C1/NC(=O)CS1		4.62	4.57	< 4.30	4.34			
	CCn1cc(-c2cc(/N=C3/NC(=O)CS3)n(-c3cccc(Cl)c3)n2)c2cc(OC)ccc21		4.77	< 4.30	4.44	4.83			
	COc1ccc2[nH]cc(-c3cc(/N=C4/NC(=O)CS4)n(-c4cccc(Cl)c4)n3)c2c1	21.7	4.65	5.21	< 4.30	4.97			
	Cn1cc(-c2cc(/N=C3/NC(=O)CS3)n(-c3cccc(Cl)c3)n2)c2cc(Br)ccc21		4.48	4.77	4.58	4.68			
	CCc1ccccc1-n1nc(-c2cn(C)c3ccc(Br)cc23)cc1/N=C1/NC(=O)CS1		< 4.30	< 4.30	< 4.30	< 4.30			
	CCn1cc(-c2cc(/N=C3/NC(=O)CS3)n(-c3ccc(Cl)cc3)n2)c2cc(OC)ccc21	> 50	4.32	< 4.30	4.85	< 4.30			
	CCc1ccccc1-n1nc(-c2cn(C)c3ccc(OC)cc23)cc1/N=C1/NC(=O)CS1	> 50	< 4.30	4.55	< 4.30	4.47			
	CCc1ccccc1-n1nc(-c2cn(CC)c3ccccc23)cc1/N=C1/NC(=O)CS1		4.48	< 4.30	< 4.30	4.70			
	O=C1CS/C(=N\c2cc(-c3c[nH]c4ccccc34)nn2-c2ccc(Cl)cc2)N1		4.78	4.89	< 4.30	4.86			
	Cn1cc(-c2cc(/N=C3/NC(=O)CS3)n(-c3cccc(Cl)c3)n2)c2ccccc21		4.64	4.58	< 4.30	4.63			
